ChEMBL document CHEMBL1122872, “Synthesis and biological activities of some pseudo-peptide analogues of tetragastrin: the importance of the peptide backbone” (J Med Chem, 1985)
Residues, ends and D or L forms follow the SMILES beside them. *: point of attachment. Boc = CC(C)(C)OC(=O)*

Experiments:
Rattus norvegicus [1] = assay: Compound was tested in vivo for activity against gastrin induced acid secretion in rat; agonist; type: functional, organism-based; conditions: filed as agonist
[2] = Compound was tested in vitro for inhibition of [125I](Leu15)-HG-17 binding to isolated gastric mucosal cells.; type: tissue-based, Rattus norvegicus, Gastric mucosa
Procedure, shortened: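 Fundic mucosal cells, dispersed by collagenase/EDTA (about 45% parietal cells, 95% viable), were incubated at 5 × 10^6 cells/mL in Earle's medium without bicarbonate (10 mM Hepes, 0.2% BSA, pH 7.4). Incubation was with 20 pM [125I]-(Leu15)-HG-17 for 30 min at 37 °C across a range of peptide concentrations. Nonsaturable binding was taken with 1 × 10^-6 M unlabeled (Nle11)-HG-13. Quadruplicate determinations.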

Rattus norvegicus [3] = assay: Compound was tested in vivo for activity against gastrin induced acid secretion in rat.; type: functional
Procedure, shortened: (§1)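 In anaesthetized rats, peptide in alkaline aqueous solution was given as an iv bolus at various doses together with 80 pmol (Leu15)-HG-17 (submaximal dose). pH was recorded for 40 min. For each dose, H+ output with peptide plus gastrin was divided by output with gastrin alone and expressed as percent inhibition.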

Rattus norvegicus [4] = assay: Compound was tested in vivo for activity against gastrin induced acid secretion in rat; antagonist; type: functional, organism-based; conditions: filed as antagonist; procedure, shortened: as §1

Row | IC50 [2] | Structure (SMILES) | Activity (Rattus norvegicus [1]) | ED50 (Rattus norvegicus [3]) | Activity (Rattus norvegicus [4])
1 | 300 nM | CC(C)C[C@H](NC[C@H](Cc1c[nH]c2ccccc12)NC(=O)OC(C)(C)C)C(=O)N[C@@H](CC(=O)O)C(=O)N[C@@H](Cc1ccccc1)C(N)=O | Agonist |  | 
2 | 250 nM | CC(C)C[C@@H](CN[C@@H](CC(=O)O)C(=O)N[C@@H](Cc1ccccc1)C(N)=O)NC(=O)[C@H](Cc1c[nH]c2ccccc12)NC(=O)OC(C)(C)C |  | 0.3 mg/kg | Antagonist
3 | 500 nM | CC(C)C[C@H](NC(=O)[C@H](Cc1c[nH]c2ccccc12)NC(=O)OC(C)(C)C)C(=O)N[C@@H](CC(=O)O)C(=O)N[C@@H](Cc1ccccc1)C(N)=O (Boc-WLDF-NH2) | Agonist |  | 
4 | 5000 nM | CC(C)C[C@H](NC(=O)[C@H](Cc1c[nH]c2ccccc12)NC(=O)OC(C)(C)C)C(=O)N[C@H](CN[C@@H](Cc1ccccc1)C(N)=O)CC(=O)O |  | 15 mg/kg | Antagonist
